Laboratory results taken from ChEMBL document CHEMBL1135742, “Modification of the structure of a metallopeptide: synthesis and biological evaluation of (111)In-labeled DOTA-conjugated rhenium-cyclized alpha-MSH analogues” (J Med Chem, 2002).

Tests used:
Type in all cases: functional, organism-based
Mus musculus [1] = organism: Mus musculus; assay: Uptake Ratio of Tumor/blood (each in % ID/g) in B16/F1 Murine Melanoma-Bearing C57 Mice at 24 h
Outline: (§1)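 C57 BL/6 female mice (7–8 weeks) carried B16/F1 tumours from 1×10^6 cells given s.c. in the right flank; tumours were ~500 mg at 9–10 days. Each mouse received […] of HPLC-purified, neutralized 111In-DOTA peptide via the tail vein. Mice were killed at 0.5, 2, 4 or 24 h pi. Tissues were weighed and γ-counted, expressed as % ID/g; ratios were tumor/tissue % ID/g.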

Mus musculus [2] = organism: Mus musculus; assay: Radioactivity uptake in the heart was expressed as a percentage of the injected radioactive dose per gram of tissue (% ID/g) in B16/F1 Murine Melanoma-Bearing C57 Mice at 0.5 h; outline: as §1
Mus musculus [3] = organism: Mus musculus; assay: Uptake Ratio of Tumor/blood (each in % ID/g) in B16/F1 Murine Melanoma-Bearing C57 Mice at 4 h; outline: as §1
Mus musculus [4] = organism: Mus musculus; assay: Uptake Ratio of Tumor/lungs (each in % ID/g) in B16/F1 Murine Melanoma-Bearing C57 Mice at 2 h
Outline: (§2)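 Female C57 BL/6 mice, 7–8 weeks old, carried subcutaneous right-flank B16/F1 tumors from 1×10^6 cells and were used 9–10 days later at ~500 mg tumor weight. Each received […] of HPLC-purified, pH-neutralized ¹¹¹In-DOTA peptide by tail vein. Tumor and organs were excised at the stated time, weighed and γ-counted. Each tissue was taken as % ID/g, and tumor/normal-tissue ratios were formed from these values.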

Mus musculus [5] = organism: Mus musculus; assay: Uptake Ratio of Tumor/liver (each in % ID/g) in B16/F1 Murine Melanoma-Bearing C57 Mice at 24 h; outline: as §1
Mus musculus [6] = organism: Mus musculus; assay: Uptake Ratio of Tumor/kidneys (each in % ID/g) in B16/F1 Murine Melanoma-Bearing C57 Mice at 0.5 h; conditions: Kidney; outline: as §1
Mus musculus [7] = organism: Mus musculus; assay: Radioactivity uptake in the muscle was expressed as a percentage of the injected radioactive dose per gram of tissue (% ID/g) in B16/F1 Murine Melanoma-Bearing C57 Mice at 24 h; outline: as §1
Mus musculus [8] = organism: Mus musculus; assay: Radioactivity uptake in the muscle was expressed as a percentage of the injected radioactive dose per gram of tissue (% ID/g) in B16/F1 Murine Melanoma-Bearing C57 Mice at 2 h; outline: as §1
Mus musculus [9] = organism: Mus musculus; assay: Uptake Ratio of Tumor/liver (each in % ID/g) in B16/F1 Murine Melanoma-Bearing C57 Mice at 4 h; outline: as §1
Mus musculus [10] = organism: Mus musculus; assay: Radioactivity uptake in the heart was expressed as a percentage of the injected radioactive dose per gram of tissue (% ID/g) in B16/F1 Murine Melanoma-Bearing C57 Mice at 2 h; outline: as §1
Mus musculus [11] = organism: Mus musculus; assay: Radioactivity uptake in the liver was expressed as a percentage of the injected radioactive dose per gram of tissue (% ID/g) in B16/F1 Murine Melanoma-Bearing C57 Mice at 24 h; outline: as §1
Mus musculus [12] = organism: Mus musculus; assay: Radioactivity uptake in the pancreas was expressed as a percentage of the injected radioactive dose per gram of tissue (% ID/g) in B16/F1 Murine Melanoma-Bearing C57 Mice at 2 h; outline: as §1
Mus musculus [13] = organism: Mus musculus; assay: Uptake Ratio of Tumor/muscle (each in % ID/g) in B16/F1 Murine Melanoma-Bearing C57 Mice at 2 h; conditions: Muscle tissue; outline: as §2
Mus musculus [14] = organism: Mus musculus; assay: Uptake Ratio of Tumor/kidneys (each in % ID/g) in B16/F1 Murine Melanoma-Bearing C57 Mice at 24 h; conditions: Kidney; outline: as §1
Mus musculus [15] = organism: Mus musculus; assay: Uptake Ratio of Tumor/muscle (each in % ID/g) in B16/F1 Murine Melanoma-Bearing C57 Mice at 0.5 h; conditions: Muscle tissue; outline: as §2
Mus musculus [16] = organism: Mus musculus; assay: Radioactivity uptake in the lungs was expressed as a percentage of the injected radioactive dose per gram of tissue (% ID/g) in B16/F1 Murine Melanoma-Bearing C57 Mice at 4 h; conditions: Lung; outline: as §1
Mus musculus [17] = organism: Mus musculus; assay: Radioactivity uptake in the tumor was expressed as a percentage of the injected radioactive dose per gram of tissue (% ID/g) in B16/F1 Murine Melanoma-Bearing C57 Mice at 0.5 h; outline: as §1
Mus musculus [18] = organism: Mus musculus; assay: Uptake Ratio of Tumor/blood (each in % ID/g) in B16/F1 Murine Melanoma-Bearing C57 Mice at 2 h; outline: as §1
Mus musculus [19] = organism: Mus musculus; assay: Radioactivity uptake in the tumor was expressed as a percentage of the injected radioactive dose per gram of tissue (% ID/g) in B16/F1 Murine Melanoma-Bearing C57 Mice at 4 h; outline: as §1
Mus musculus [20] = organism: Mus musculus; assay: Uptake Ratio of Tumor/liver (each in % ID/g) in B16/F1 Murine Melanoma-Bearing C57 Mice at 2 h; outline: as §1
Mus musculus [21] = organism: Mus musculus; assay: Radioactivity uptake in the tumor was expressed as a percentage of the injected radioactive dose per gram of tissue (% ID/g) in B16/F1 Murine Melanoma-Bearing C57 Mice at 2 h; outline: as §1
Mus musculus [22] = organism: Mus musculus; assay: Uptake Ratio of Tumor/muscle (each in % ID/g) in B16/F1 Murine Melanoma-Bearing C57 Mice at 4 h; conditions: Muscle tissue; outline: as §2
Mus musculus [23] = organism: Mus musculus; assay: Radioactivity uptake in the heart was expressed as a percentage of the injected radioactive dose per gram of tissue (% ID/g) in B16/F1 Murine Melanoma-Bearing C57 Mice at 24 h; outline: as §1
Mus musculus [24] = organism: Mus musculus; assay: Radioactivity uptake in the liver was expressed as a percentage of the injected radioactive dose per gram of tissue (% ID/g) in B16/F1 Murine Melanoma-Bearing C57 Mice at 2 h; outline: as §1
Mus musculus [25] = organism: Mus musculus; assay: Uptake Ratio of Tumor/muscle (each in % ID/g) in B16/F1 Murine Melanoma-Bearing C57 Mice at 24 h; conditions: Muscle tissue; outline: as §2
Mus musculus [26] = organism: Mus musculus; assay: Radioactivity uptake in the tumor was expressed as a percentage of the injected radioactive dose per gram of tissue (% ID/g) in B16/F1 Murine Melanoma-Bearing C57 Mice at 24 h; outline: as §1
Mus musculus [27] = organism: Mus musculus; assay: Radioactivity uptake in the spleen was expressed as a percentage of the injected radioactive dose per gram of tissue (% ID/g) in B16/F1 Murine Melanoma-Bearing C57 Mice at 24 h; outline: as §1
Mus musculus [28] = organism: Mus musculus; assay: Radioactivity uptake in the kidneys was expressed as a percentage of the injected radioactive dose per gram of tissue (% ID/g) in B16/F1 Murine Melanoma-Bearing C57 Mice at 2 h; conditions: Kidney; outline: as §1
Mus musculus [29] = organism: Mus musculus; assay: Radioactivity uptake in the lungs was expressed as a percentage of the injected radioactive dose per gram of tissue (% ID/g) in B16/F1 Murine Melanoma-Bearing C57 Mice at 0.5 h; conditions: Lung; outline: as §1
Mus musculus [30] = organism: Mus musculus; assay: Radioactivity uptake in the lungs was expressed as a percentage of the injected radioactive dose per gram of tissue (% ID/g) in B16/F1 Murine Melanoma-Bearing C57 Mice at 24 h; conditions: Lung; outline: as §1
Mus musculus [31] = organism: Mus musculus; assay: Radioactivity uptake in the liver was expressed as a percentage of the injected radioactive dose per gram of tissue (% ID/g) in B16/F1 Murine Melanoma-Bearing C57 Mice at 0.5 h; outline: as §1
Mus musculus [32] = organism: Mus musculus; assay: Radioactivity uptake in the kidneys was expressed as a percentage of the injected radioactive dose per gram of tissue (% ID/g) in B16/F1 Murine Melanoma-Bearing C57 Mice at 24 h; conditions: Kidney; outline: as §1
Mus musculus [33] = organism: Mus musculus; assay: Radioactivity uptake in the liver was expressed as a percentage of the injected radioactive dose per gram of tissue (% ID/g) in B16/F1 Murine Melanoma-Bearing C57 Mice at 4 h; outline: as §1

Substance	Uptake ratio (Mus musculus [1])	ID/g (Mus musculus [2]) [%]	Uptake ratio (Mus musculus [3])	Uptake ratio (Mus musculus [4])	Uptake ratio (Mus musculus [5])	Uptake ratio (Mus musculus [6])	ID/g (Mus musculus [7]) [%]	ID/g (Mus musculus [8]) [%]	Uptake ratio (Mus musculus [9])	ID/g (Mus musculus [10]) [%]	ID/g (Mus musculus [11]) [%]	ID/g (Mus musculus [12]) [%]	Uptake ratio (Mus musculus [13])	Uptake ratio (Mus musculus [14])	Uptake ratio (Mus musculus [15])	ID/g (Mus musculus [16]) [%]	ID/g (Mus musculus [17]) [%]	Uptake ratio (Mus musculus [18])	ID/g (Mus musculus [19]) [%]	Uptake ratio (Mus musculus [20])	further results
Ac-Lys(DOTA)-ReCCEHdFRWCKPV-NH2	67.2	0.86	88.7	48.6	12.7	0.3	0.11	0.02	20.8	0.08	0.28	0.074	468	0.27	17.6	0.18	7.15	175	6.01	33.3	ID/g (Mus musculus [21]): 8.15%; Uptake ratio (Mus musculus [22]): 3400; ID/g (Mus musculus [23]): 0.13%; ID/g (Mus musculus [24]): 0.24%; Uptake ratio (Mus musculus [25]): 13.3; ID/g (Mus musculus [26]): 3.54%; ID/g (Mus musculus [27]): 0.21%; ID/g (Mus musculus [28]): 18.4%; ID/g (Mus musculus [29]): 1.51%; ID/g (Mus musculus [30]): 0.14%; ID/g (Mus musculus [31]): 0.66%; ID/g (Mus musculus [32]): 13.4%; ID/g (Mus musculus [33]): 0.29%
DOTA-ReCCEHdFRWCKPV-NH2	601	0.72	490	69.4	32.7	0.85	0.031	0.047	49.4	0.066	0.16	0.048	319	0.88	27.8	0.11	10.4	196	9.46	49.9	ID/g (Mus musculus [21]): 11.4%; Uptake ratio (Mus musculus [22]): 159; ID/g (Mus musculus [23]): 0.13%; ID/g (Mus musculus [24]): 0.23%; Uptake ratio (Mus musculus [25]): 173; ID/g (Mus musculus [26]): 4.86%; ID/g (Mus musculus [27]): 0.14%; ID/g (Mus musculus [28]): 8.98%; ID/g (Mus musculus [29]): 1.7%; ID/g (Mus musculus [30]): 0.06%; ID/g (Mus musculus [31]): 0.59%; ID/g (Mus musculus [32]): 5.64%; ID/g (Mus musculus [33]): 0.2%
